The results in this text go back to ChEMBL document CHEMBL3351933, “Indimicins A-E, Bisindole Alkaloids from the Deep-Sea-Derived Streptomyces sp. SCSIO 03032” (J Nat Prod, 2014).

One assay has as its system Escherichia coli. In words: Antimicrobial activity against Escherichia coli ATCC 25922 by the broth microdilution method. In kind it is functional.
Another assay deals with Staphylococcus aureus. In words: Antimicrobial activity against Staphylococcus aureus ATCC 29213 by the broth microdilution method. Type of assay: functional.
The subject of another assay is Bacillus thuringiensis. The assay can be described thus: Antimicrobial activity against Bacillus thuringiensis SCSIO BT01 by the broth microdilution method. In kind it is functional.
For the next assay, the system named is Bacillus subtilis. The assay can be described thus: Antimicrobial activity against Bacillus subtilis SCSIO BS01 by the broth microdilution method. In kind it is functional.
In a further assay the test system is Candida albicans. In words: Antimicrobial activity against Candida albicans ATCC10231 by the broth microdilution method. Type of assay: functional.
Another assay concerns MCF7. In words: Cytotoxicity against human MCF7 cells by SRB assay. In kind it is functional, cell-based. The method in brief: (§1)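 Sulforhodamine B (SRB) cytotoxicity assay, following an earlier published protocol, run in vitro against a four-line human tumor panel: HepG2 (hepatocellular liver carcinoma), MCF7 (breast adenocarcinoma), NCI-H460 (non-small-cell lung cancer) and SF268 (glioma). IC50 values reported in μM.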

The next assay deals with NCI-H460. The assay can be described thus: Cytotoxicity against human NCI-H460 cells by SRB assay. Type of assay: functional, cell-based. The method in brief:
as §1

A further assay deals with HepG2. The assay can be described thus: Cytotoxicity against human HepG2 cells by SRB assay. Type of assay: functional, cell-based. An outline of the steps:
as §1

Activity calls are given as the source filed them. The calls are words filed in the database; no cut-off is given here.

In the case of `COC(=O)c1c(-c2c[nH]c3ccc(Cl)cc23)c(-c2c[nH]c3ccc(Cl)cc23)cn1C`, the MIC in the assay with Escherichia coli, against Staphylococcus aureus, against Bacillus thuringiensis, in the assay with Bacillus subtilis and against Candida albicans was > 128 µg/mL throughout. The IC50 in the assay on MCF7 was > 10 µM. Besides, the inhibition entry with NCI-H460 and in the assay with HepG2 was “inactive” each time.
`COC(=O)c1c(-c2c[nH]c3ccc(Cl)cc23)c(-c2c[nH]c3ccc(Cl)cc23)c(C(=O)OC)n1C`: the MIC in the assay with Escherichia coli, in the assay on Staphylococcus aureus, against Bacillus thuringiensis, with Bacillus subtilis and against Candida albicans was > 128 µg/mL in each case. In addition, the IC50 with MCF7 was > 10 µM. Also, the inhibition entry with NCI-H460 and with HepG2 was “inactive” throughout.
`Cc1[nH]cc2c1-c1c([nH]c3ccc(Cl)cc13)[C@H]1N(C)c3ccc(Cl)cc3[C@@]21C`: the MIC in the assay with Escherichia coli, against Staphylococcus aureus, with Bacillus thuringiensis, in the assay on Bacillus subtilis and against Candida albicans was > 128 µg/mL each time. Besides, the IC50 in the assay on MCF7 was > 10 µM. For the same compound, the inhibition result with NCI-H460 and in the assay with HepG2 was “inactive” throughout.
On to `Cc1c2c(cn1C)[C@]1(C)c3cc(Cl)ccc3N(C)[C@@H]1c1[nH]c3ccc(Cl)cc3c1-2`, for which the MIC in the assay with Escherichia coli, against Staphylococcus aureus, against Bacillus thuringiensis, with Bacillus subtilis and in the assay on Candida albicans was > 128 µg/mL each time. In the assay with MCF7, this compound displayed an IC50 of 10 µM. The inhibition entry in the assay on NCI-H460 and in the assay on HepG2 was “inactive” each time.
`CN1C[C@](C)(c2cn(C)cc2-c2c[nH]c3ccc(Cl)cc23)c2cc(Cl)ccc21`: the MIC against Escherichia coli, with Staphylococcus aureus, against Bacillus thuringiensis, against Bacillus subtilis and in the assay on Candida albicans was > 128 µg/mL throughout. The IC50 in the assay with MCF7 is > 10 µM. The inhibition result in the assay with NCI-H460 and with HepG2 was “inactive” in each case.
On to `CN1c2ccc(Cl)cc2[C@@]2(C)c3c[nH]cc3-c3c([nH]c4ccc(Cl)cc34)[C@@H]12`, for which the MIC against Escherichia coli, in the assay on Staphylococcus aureus, in the assay on Bacillus thuringiensis, against Bacillus subtilis and against Candida albicans was > 128 µg/mL throughout. The IC50 in the assay on MCF7 is > 10 µM. The inhibition entry with NCI-H460 and in the assay on HepG2 was “inactive” throughout.
For the compound `CN1c2ccc(Cl)cc2[C@@]2(C)c3cn(C)cc3-c3c([nH]c4ccc(Cl)cc34)[C@@H]12`, the MIC in the assay with Escherichia coli, against Staphylococcus aureus, in the assay on Bacillus thuringiensis, with Bacillus subtilis and with Candida albicans was > 128 µg/mL in each case. Further, in the assay on MCF7, the IC50 is > 10 µM. Besides, the inhibition result with NCI-H460 and in the assay with HepG2 was “inactive” in each case.
